Assay outcomes (PubChem)
Sampled rows, rich in hits. Any-hit rate of the full collection: about 3.5%.
Ecoli rRNA inh: reduced GFP signal of wild-type E. coli, primary screen, bacterial rRNA inhibitor project, GFP/RFP fluorescence, OD600, single point | E. coli WT GFP vs humanized-ribosome RFP mutants, 24 h; hits give low values; DMSO median 0, no signal -100 | GFP signal change (wild-type ribosome), % (concentration not given with the values) | 350,000 tested, 1.6% active | AID 720706, 2013;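 active = significant combined selectivity score with lowered wild-type GFP, culture density cut under 30%, mutant RFP and density less affected; inactive = any of these conditions unmet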
Env fusion inh: inhibitors of HIV-1 Env-driven cell-cell fusion, primary screen, HeLa-JRFL effector, CEM21 target cells, luciferase | inhibition, % at 12.3 µM | 360,000 tested, 1.1% active | AID 651610, 2012;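 active = mean replicate inhibition score of at least 50 and every replicate individually at or above 50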
FN deposition inh: inhibitors of fibronectin matrix deposition, primary screen, AH1F cells, Alexa488-fibronectin fluorescence, plate reader. inhibition, % at 12.6 µM. AID 743247, 2014. AH1F fibroblasts, overnight. 350,000 tested, 0.086% active;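 active = mean inhibition across replicates of 30% or more, regardless of how many single replicates reach that level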
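Assay system: AH1F fibroblasts assembling fluorescent fibronectin matrix; Amount: 10000 AH1F cells per well; Buffer or medium: DMEM, 2% serum; Probe or stimulus: Alexa488-fibronectin, 24 nM final in well; Doses: single compound dose, delivered by pin transfer; Incubation: 1 h adhesion, overnight exposure; Measured by: fluorescence 485/525 nm; Read-out: fibronectin deposition inhibition.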
DENV2 CPE: inhibitors of DENV2 cytopathic effect, primary screen, cell-based, plate reader, single concentration. DENV2-infected cells, cytopathic effect rescue. CPE inhibition, % at 9.99 µM. 350,000 tested, 1.7% active. AID 651640, 2012; in the data active = CPE inhibition above about 20%, passing the limit was not always enough; tested in BHK-21 cells
PGC1a acetyl inh: inhibitors of PGC1a acetylation signal, primary screen, cell-based, U2OS, AlphaScreen, inhibitor mode. AlphaScreen anti-acetyl-lysine; with virally co-expressed GCN5 acetyltransferase. inhibition, % at 15.6 µM. 350,000 tested, 0.17% active;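 active = every replicate shows inhibition of at least 40%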
PglD inh: C. jejuni PglD acetyltransferase inhibitors, primary screen, biochemical, DTNB colorimetric, single point | purified PglD enzyme, DTNB colorimetric CoA detection | inhibition, % at 12.5 µM | 360,000 tested, 0.098% active | AID 602405, 2012; in the data active = inhibition above about 16%, passing the limit was not always enough
Each line names hits and unclear results; the compound was inactive in the other large screens.

N#C[C@H]1[C@@H](c2ccc(C3=CCCC3)cc2)[C@@H](CO)N1C(=O)C1CCCC1	DENV2 CPE 72
O=[N+]([O-])c1c(C(Cl)Cl)nn(-c2ccccc2)c1N1CCCC1	Ecoli rRNA inh -43.4 (no result: Env fusion inh, FN deposition inh)
CN1C(=O)c2cc(NC(=O)Cc3cccs3)ccc2OC[C@@H]2O[C@H](CC(=O)NCCCN3CCOCC3)CC[C@@H]21	none
C#CCOCCOCCOCCNc1nc(N2CCN(C(=O)[C@H](CCC(=O)O)n3cc([C@@H](N)CO)nn3)CC2)nc(N2CCN(C(=O)[C@H](CCC(=O)O)n3cc([C@@H](N)CCSC)nn3)CC2)n1	none
Cc1ccc(S(=O)(=O)/N=C2\C=C(Nc3ccc(O)cc3)C(=O)c3ccccc32)cc1	PGC1a acetyl inh 86 (no result: Ecoli rRNA inh, Env fusion inh, FN deposition inh, DENV2 CPE)
COc1cc(OC)cc(C(=O)NCC2CCN(C(=O)C(=O)c3cc4ccccc4o3)CC2)c1	none (no result: PGC1a acetyl inh, PglD inh)
CCc1cccc(OCCN2CCCC2)c1	DENV2 CPE 50 (no result: PglD inh)
COc1ccccc1-c1cn(CC[C@@H]2CC[C@H](NC(=O)C3CCOCC3)[C@@H](CO)O2)nn1	none (no result: FN deposition inh)
CCOc1ccc(OCC)c(NC(=O)CSc2nc3c(c(=O)n(C)c(=O)n3C)n2C(C)C)c1	Ecoli rRNA inh -27 (no result: Env fusion inh, FN deposition inh)
O=C(CN1N=C(C(F)(F)F)CC1(O)c1ccc([N+](=O)[O-])cc1)c1ccccc1 (stereo not drawn)	none (no result: Ecoli rRNA inh, DENV2 CPE)
CCCN(C(=O)CCc1cn(CCC)c2ccccc12)c1ccc(Oc2cccnc2)cc1	Env fusion inh 70 (no result: PGC1a acetyl inh, PglD inh)
NNC(=O)c1cccc(S(=O)(=O)Nc2cc(Cl)ccc2Cl)c1	Ecoli rRNA inh -20 (no result: PglD inh)
COc1ccc(CC(=O)NNC(=O)COc2ccc(F)cc2)cc1S(=O)(=O)N1CCOCC1	none
CCCNC(=O)C[C@H]1C[C@H]2c3cc(NS(=O)(=O)c4ccccc4)ccc3O[C@H]2[C@@H](CO)O1	none
O=C(O)c1cc(NN=C2c3ccccc3-c3ccccc32)ccc1Cl	none
COC(=O)C[C@@H]1CC[C@H](NC(=O)c2ccccc2)[C@H](CO)O1	none
COc1ccc(CCC(C)Nc2ccc(F)cc2)cc1 (stereo not drawn)	none (no result: Env fusion inh, FN deposition inh)
C[C@H]1CN([C@@H](C)CO)C(=O)c2cccc(NC(=O)c3ccncc3)c2O[C@@H]1CN(C)Cc1ccccc1	none (no result: FN deposition inh)
OCC1(Cc2ccc(Cl)cc2)CCN(Cc2ccc3nsnc3c2)CC1	Ecoli rRNA inh -23 (no result: DENV2 CPE)
COc1ccc(OC)c(-c2csc(CCn3nc(C)cc3C)n2)c1	none (no result: DENV2 CPE)
Cc1noc(C)c1NC(=O)N(C)C[C@H]1Oc2c(NC(=O)c3nc4ccccc4s3)cccc2C(=O)N([C@@H](C)CO)C[C@H]1C	none (no result: Env fusion inh)
O=C(C[C@H]1C[C@@H]2c3cc(NC(=O)NC4CCCCC4)ccc3O[C@@H]2[C@H](CO)O1)NCc1ccccc1	none
Oc1ccc(C[C@@H]2CNCCN2CCc2cc(C(F)(F)F)cc(C(F)(F)F)c2)cc1	none (no result: PGC1a acetyl inh)
COc1ccc(NC(=O)Nc2ccc3c(c2)C(=O)N([C@H](C)CO)C[C@@H](C)[C@H](CN(C)S(=O)(=O)c2ccc(Cl)cc2)O3)cc1	DENV2 CPE 68 (no result: FN deposition inh)
COc1ccc2cc(C(=O)C3CCCN(C(=O)C4=NN(C)C(=O)CC4)C3)ccc2c1 (stereo not drawn)	Ecoli rRNA inh -26
C[C@H]1CN([C@@H](C)CO)C(=O)c2cc(-c3cccnc3)cnc2O[C@@H]1CN(C)Cc1ccccc1	none (no result: DENV2 CPE, PglD inh)
O=C(Nc1cccc2ccccc12)N1CCN(c2ccccc2)CC1	none (no result: Ecoli rRNA inh, Env fusion inh, FN deposition inh, DENV2 CPE)
COc1ccc(/C=c2\s/c(=C\C(=O)C(C)(C)C)[nH]c2=O)cc1O	Ecoli rRNA inh -26 (no result: PglD inh)
